In ChEMBL document CHEMBL1132358, “Virtual combinatorial syntheses and computational screening of new potential anti-herpes compounds” (J Med Chem, 1999):

Test system: Vero
Test: Anti-Herpes simplex virus type-1 activity in vero cells using plaque inhibition assay
Assay type: functional, cell-based, Chlorocebus sabaeus
Outline: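 Plaque-reduction assay with HSV-1 McIntyre strain (titrated suspension) on confluent Vero monolayers. Cells infected with 100 PFU in MEM and adsorbed 2 h at 37 °C. Inoculum then replaced with MEM containing 0.2% γ-globulin plus serial concentrations of compound. Untreated infected wells served as CPE controls; CPE completed 1–2 days post-infection. Result given as IC50.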

## O=c1[nH]cnc2c1ncn2[C@@H]1O[C@H](CO)[C@@H](O)[C@H]1O [INOSINE]
Chlorocebus sabaeus, Vero
  IC50: 230 nM

## O=C(O)C1=C(C(=O)Oc2ccc(F)cc2F)CCC1
Chlorocebus sabaeus, Vero
  IC50: 1400 nM

## O=C1NC(=O)C([N+](=O)[O-])C(=O)N1
Chlorocebus sabaeus, Vero
  IC50: 1700 nM

## O=C(O)CCC(=O)O [SUCCINIC ACID]
Chlorocebus sabaeus, Vero
  IC50: 1300 nM

## O=C(O)c1n[nH]nc1C(=O)O
Chlorocebus sabaeus, Vero
  IC50: 5000 nM

## O=C(O)CCCCC(=O)O [ADIPIC ACID]
Chlorocebus sabaeus, Vero
  IC50: 400 nM

## Nc1nc(N)c2nc(CO)cnc2n1
Chlorocebus sabaeus, Vero
  IC50: 160 nM

## OC[C@H]1O[C@@H](n2cnc3cncnc32)[C@H](O)[C@@H]1O [NEBULARINE]
Chlorocebus sabaeus, Vero
  IC50: 600 nM

## Cc1cn([C@@H]2O[C@H](CO)[C@@H](O)[C@H]2O)c(=O)nc1N
Chlorocebus sabaeus, Vero
  IC50: 60 nM

## Cc1noc(C)c1[N+](=O)[O-]
Chlorocebus sabaeus, Vero
  IC50: 900 nM

## O=C(O)C1=C(C(=O)Nc2c(F)cccc2F)CCC1
Chlorocebus sabaeus, Vero
  IC50: 900 nM

## O=C(O)C1=C(C(=O)Oc2ccc(F)c(F)c2F)CCC1
Chlorocebus sabaeus, Vero
  IC50: 1800 nM

## O=C1CN(/N=C/c2ccc([N+](=O)[O-])o2)C(=O)N1 [NITROFURANTOIN]
Chlorocebus sabaeus, Vero
  IC50: 900 nM

## Cc1cc(=O)oc2cc(OCC(=O)O)ccc12
Chlorocebus sabaeus, Vero
  IC50: 70 nM

## O=c1ccn([C@H]2C[C@H](O)[C@@H](CO)O2)c(=O)[nH]1 [DEOXYURIDINE]
Chlorocebus sabaeus, Vero
  IC50: 2200 nM

## Nc1ncnc2c1ncn2[C@@H]1O[C@H](CO)C[C@H]1O [CORDYCEPIN]
Chlorocebus sabaeus, Vero
  IC50: 500 nM

## Cc1cn([C@H]2C[C@H](O)[C@@H](CO)O2)c(=O)[nH]c1=O [DOXRIBTIMINE]
Chlorocebus sabaeus, Vero
  IC50: 400 nM
vero
  IC50: 300 nM

## O=C(CN1CCNCC1)N1CCCC1
Chlorocebus sabaeus, Vero
  IC50: 600 nM

## O=C(O)C1=C(C(=O)Nc2cccc(F)c2F)CCC1
Chlorocebus sabaeus, Vero
  IC50: 900 nM

## O=C(O)C1=C(C(=O)Nc2ccc(F)c(F)c2F)CCC1
Chlorocebus sabaeus, Vero
  IC50: 900 nM
